Data taken from ChEMBL document CHEMBL1649289, “Paradoxical growth of Candida dubliniensis does not preclude in vivo response to echinocandin therapy” (2009).
Values after ≈ are worked out from the molar mass of the structure shown. Starred links: 1 amine or outer side, 2 acyl side, 3 side chain; linkers in the order of their positions; H or OH if unused. Positions of bridges follow the written chain, without caps; N, C: chain ends. Non-standard residues stand in square brackets, D forms with d. Residues, ends and D or L forms follow the SMILES beside them. *: point of attachment. pTerphenylCO(4''-OnC5H11) = CCCCCOc1ccc(-c2ccc(-c3ccc(C(=O)*)cc3)cc2)cc1; Orn(4R-OH,5R-OH) = O=C([C@H](C[C@@H](O)[C@@H](O)N[*:3])N[*:1])[*:2]; hTyr(3S-OH,4S-OH) = N[C@H](C(=O)O)[C@H](O)[C@@H](O)c1ccc(O)cc1; Pro(3S-OH,4S-Me) = C[C@H]1CN[C@H](C(=O)O)[C@H]1O; Hyp = O=C(O)[C@@H]1C[C@@H](O)CN1

How the values were obtained:
Assay type in all cases: functional
Candida dubliniensis [1] = assay: Antifungal activity against Candida dubliniensis FMR 10032 infected in OF1 mouse assessed as fungal count in kidney at 1 mg/kg/day, iv […]
Summary of the method: (§1)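 Immunocompetent male OF1 mice, 10 per group, were challenged i.v. with 1.5 × 10^7 CFU. Drug was given i.v. once daily at 1 or 10 mg/kg for 3 days, starting 24 h post-challenge; controls were untreated. Mice were killed 1 day after the last dose. Kidneys and spleen were homogenized in saline, serial 10-fold dilutions were plated on Sabouraud agar at 35°C for 3 days, and mean log10 CFU was reported.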

Candida dubliniensis [2] = assay: Antifungal activity against Candida dubliniensis FMR 10034 infected in OF1 mouse assessed as fungal count in kidney at 10 mg/kg/day, iv […]; summary of the method: as §1
Candida dubliniensis [3] = assay: Antifungal activity against Candida dubliniensis 10035 after 24 hrs; conditions: Candida dubliniensis, 10035, 24 h
Summary of the method: (§2)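 CLSI M27-A3 broth microdilution. Yeast inoculum was adjusted with a hemocytometer. MIC was read at 24 h or 48 h as the lowest concentration giving 50% growth inhibition.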

Candida dubliniensis [4] = assay: Antifungal activity against Candida dubliniensis FMR 10034 infected in OF1 mouse assessed as fungal count in spleen at 10 mg/kg/day, iv […]; summary of the method: as §1
Candida dubliniensis [5] = assay: Antifungal activity against Candida dubliniensis 10032 after 48 hrs; conditions: Candida dubliniensis, 10032, 48 h; summary of the method: as §2
Candida dubliniensis [6] = assay: Antifungal activity against Candida dubliniensis 9456 after 48 hrs; conditions: Candida dubliniensis, 9456, 48 h; summary of the method: as §2
Candida dubliniensis [7] = assay: Antifungal activity against Candida dubliniensis FMR 10034 infected in immunosuppressed OF1 mouse assessed as fungal count in spleen at 1 mg/kg/day, iv […]
Summary of the method: (§3)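 Male OF1 mice, 10 per group, were immunosuppressed on infection day with cyclophosphamide 200 mg/kg i.p. plus 5-fluorouracil 150 mg/kg i.v., then challenged i.v. with 1.5 × 10^5 CFU. Drug was given at 1 mg/kg i.v. once daily for 5 days, starting 24 h after challenge. One day after treatment ended, kidney and spleen homogenates were plated in 10-fold dilutions on Sabouraud agar (35°C, 3 days) and mean log10 CFU was reported.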

Candida dubliniensis [8] = assay: Antifungal activity against Candida dubliniensis 10035 after 48 hrs; conditions: Candida dubliniensis, 10035, 48 h; summary of the method: as §2
Candida dubliniensis [9] = assay: Antifungal activity against Candida dubliniensis 9456 assessed as compound concentration at which paradoxical growth of observed after 48 hrs
Summary of the method: (§4)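 Broth dilution susceptibility testing of yeasts per CLSI reference method M27-A3, with inocula adjusted by hemocytometer count. Wells were read at 24 and 48 h. The paradoxical growth range is the span of drug concentrations (μg/ml) over which growth reappeared above the inhibitory concentration. Where growth occurred across the entire concentration range (trailing), no range was determined.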

Candida dubliniensis [10] = assay: Antifungal activity against Candida dubliniensis 10033 after 48 hrs; conditions: Candida dubliniensis, 10033, 48 h; summary of the method: as §2
Candida dubliniensis [11] = assay: Antifungal activity against Candida dubliniensis 10034 by hemocytometry
Summary of the method: (§5)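 Minimal fungicidal concentration from the broth dilution test, defined as the lowest drug level giving ≥99.9% reduction in CFU/ml. Inocula were adjusted by hemocytometer.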

Candida dubliniensis [12] = assay: Antifungal activity against Candida dubliniensis FMR 10032 infected in immunosuppressed OF1 mouse assessed as fungal count in kidney at 1 mg/kg/day, iv […]; summary of the method: as §3
Candida dubliniensis [13] = assay: Antifungal activity against Candida dubliniensis FMR 10032 infected in immunosuppressed OF1 mouse assessed as fungal count in spleen at 1 mg/kg/day, iv […]; summary of the method: as §3
Candida dubliniensis [14] = assay: Antifungal activity against Candida dubliniensis 10031 after 24 hrs; conditions: Candida dubliniensis, 10031, 24 h; summary of the method: as §2
Candida dubliniensis [15] = assay: Antifungal activity against Candida dubliniensis 10034 assessed as compound concentration at which paradoxical growth of observed after 48 hrs
Summary of the method: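 In the same broth dilution (CLSI M27-A3) tests, read at 24 or 48 h, this is the range of drug concentrations over which paradoxical growth appeared. It was not set when growth occurred across the whole tested range (trailing).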

Candida dubliniensis [16] = assay: Antifungal activity against Candida dubliniensis FMR 10032 infected in OF1 mouse assessed as fungal count in spleen at 10 mg/kg/day, iv […]; summary of the method: as §1
Candida dubliniensis [17] = assay: Antifungal activity against Candida dubliniensis FMR 10032 infected in OF1 mouse assessed as fungal count in spleen at 1 mg/kg/day, iv […]; summary of the method: as §1
Candida dubliniensis [18] = assay: Antifungal activity against Candida dubliniensis 10033 by hemocytometry; summary of the method: as §5
Candida dubliniensis [19] = assay: Antifungal activity against Candida dubliniensis 9453 assessed as compound concentration at which paradoxical growth of observed after 48 hrs; summary of the method: as §4
Candida dubliniensis [20] = assay: Antifungal activity against Candida dubliniensis FMR 10034 infected in OF1 mouse assessed as fungal count in spleen at 1 mg/kg/day, iv […]; summary of the method: as §1
Candida dubliniensis [21] = assay: Antifungal activity against Candida dubliniensis 10031 after 48 hrs; conditions: Candida dubliniensis, 10031, 48 h; summary of the method: as §2
Candida dubliniensis [22] = assay: Antifungal activity against Candida dubliniensis 9456 after 24 hrs; conditions: Candida dubliniensis, 9456, 24 h; summary of the method: as §2
Candida dubliniensis [23] = assay: Antifungal activity against Candida dubliniensis 10034 after 24 hrs; conditions: Candida dubliniensis, 10034, 24 h; summary of the method: as §2
Candida dubliniensis [24] = assay: Antifungal activity against Candida dubliniensis 10031 by hemocytometry; summary of the method: as §5
Candida dubliniensis [25] = assay: Antifungal activity against Candida dubliniensis 10034 after 48 hrs; conditions: Candida dubliniensis, 10034, 48 h; summary of the method: as §2
Candida dubliniensis [26] = assay: Antifungal activity against Candida dubliniensis FMR 10034 infected in OF1 mouse assessed as fungal count in kidney at 1 mg/kg/day, iv […]; summary of the method: as §1
Candida dubliniensis [27] = assay: Antifungal activity against Candida dubliniensis 10033 assessed as compound concentration at which paradoxical growth of observed after 48 hrs; summary of the method: as §4
Candida dubliniensis [28] = assay: Antifungal activity against Candida dubliniensis 9453 after 24 hrs; conditions: Candida dubliniensis, 9453, 24 h; summary of the method: as §2
Candida dubliniensis [29] = assay: Antifungal activity against Candida dubliniensis 9453 by hemocytometry; summary of the method: as §5
Candida dubliniensis [30] = assay: Antifungal activity against Candida dubliniensis 9453 after 48 hrs; conditions: Candida dubliniensis, 9453, 48 h; summary of the method: as §2
Candida dubliniensis [31] = assay: Antifungal activity against Candida dubliniensis FMR 10034 infected in immunosuppressed OF1 mouse assessed as fungal count in kidney at 1 mg/kg/day, iv […]; summary of the method: as §3
Candida dubliniensis [32] = assay: Antifungal activity against Candida dubliniensis FMR 10032 infected in OF1 mouse assessed as fungal count in kidney at 10 mg/kg/day, iv […]; summary of the method: as §1
Candida dubliniensis [33] = assay: Antifungal activity against Candida dubliniensis 10032 after 24 hrs; conditions: Candida dubliniensis, 10032, 24 h; summary of the method: as §2
Candida dubliniensis [34] = assay: Antifungal activity against Candida dubliniensis 10032 by hemocytometry; summary of the method: as §5
Candida dubliniensis [35] = assay: Antifungal activity against Candida dubliniensis 9456 by hemocytometry; summary of the method: as §5
Candida dubliniensis [36] = assay: Antifungal activity against Candida dubliniensis 10033 after 24 hrs; conditions: Candida dubliniensis, 10033, 24 h; summary of the method: as §2

## CCCCCOc1ccc(-c2ccc(-c3ccc(C(=O)N[C@H]4C[C@@H](O)[C@@H](O)NC(=O)[C@@H]5[C@@H](O)[C@@H](C)CN5C(=O)[C@H]([C@@H](C)O)NC(=O)[C@H]([C@H](O)[C@@H](O)c5ccc(O)cc5)NC(=O)[C@@H]5C[C@@H](O)CN5C(=O)[C@H]([C@@H](C)O)NC4=O)cc3)cc2)cc1 [ANIDULAFUNGIN] ({pTerphenylCO(4''-OnC5H11)}-[Orn(4R-OH,5R-OH)]T[Hyp][hTyr(3S-OH,4S-OH)]T[Pro(3S-OH,4S-Me)]; lactam 1-C)
Candida dubliniensis [1]
  log10cfu: 5.65
Candida dubliniensis [2]
  log10cfu: 4.63
Candida dubliniensis [3]
  MIC50: < 0.03 µg/mL
Candida dubliniensis [4]
  log10cfu: 4.25
Candida dubliniensis [5]
  MIC50: < 0.03 µg/mL
Candida dubliniensis [6]
  MIC50: < 0.03 µg/mL
Candida dubliniensis [7]
  log10cfu: 2.96
Candida dubliniensis [8]
  MIC50: < 0.03 µg/mL
Candida dubliniensis [9]
  Activity: 8 µg/mL
Candida dubliniensis [10]
  MIC50: 0.06 µg/mL (≈ 0.0526 µM)
Candida dubliniensis [11]
  MFC: > 16 µg/mL
Candida dubliniensis [12]
  log10cfu: 5.75
Candida dubliniensis [13]
  log10cfu: 2.62
Candida dubliniensis [14]
  MIC50: < 0.03 µg/mL
Candida dubliniensis [15]
  Activity: 4 µg/mL
Candida dubliniensis [16]
  log10cfu: 2.64
Candida dubliniensis [17]
  log10cfu: 4.21
Candida dubliniensis [18]
  MFC: 2 µg/mL (≈ 1.75 µM)
Candida dubliniensis [19]
  Activity: 4 µg/mL
Candida dubliniensis [20]
  log10cfu: 4.54
Candida dubliniensis [21]
  MIC50: < 0.03 µg/mL
Candida dubliniensis [22]
  MIC50: < 0.03 µg/mL
Candida dubliniensis [23]
  MIC50: < 0.03 µg/mL
Candida dubliniensis [24]
  MFC: > 16 µg/mL
Candida dubliniensis [25]
  MIC50: < 0.03 µg/mL
Candida dubliniensis [26]
  log10cfu: 6.33
Candida dubliniensis [27]
  Activity: 4 µg/mL
Candida dubliniensis [28]
  MIC50: < 0.03 µg/mL
Candida dubliniensis [29]
  MFC: > 16 µg/mL
Candida dubliniensis [30]
  MIC50: < 0.03 µg/mL
Candida dubliniensis [31]
  log10cfu: 5.94
Candida dubliniensis [32]
  log10cfu: 2.95
Candida dubliniensis [33]
  MIC50: < 0.03 µg/mL
Candida dubliniensis [34]
  MFC: 2 µg/mL (≈ 1.75 µM)
Candida dubliniensis [35]
  MFC: > 16 µg/mL
Candida dubliniensis [36]
  MIC50: < 0.03 µg/mL
